# Laboratory results from ChEMBL document CHEMBL1153988 (J Med Chem, 2009).
# Active and inactive are the calls of the source. The rule behind the calls is not given here.
# Tests used:
# Rattus norvegicus [1] = assay: Anticonvulsant activity in albino Sprague-Dawley rat assessed as protection against maximal electroshock-induced seizures at 75 mg/kg, po after 4 hrs; format: functional
# Procedure, shortened: (§1)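 Adult male Sprague-Dawley albino rats (100-150 g) dosed orally with compound suspended in 0.5% methylcellulose (0.04 mL per 10 g). Maximal electroshock challenge at the stated time. Protection is scored in 25% steps as the fraction of animals protected, with neurotoxicity recorded in parallel.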
# Mus musculus [2] = assay: Anticonvulsant activity in CF1 albino mouse assessed as protection against maximal electroshock-induced seizures at 30 mg/kg, ip after 4 hrs; format: functional, organism-based; set-up: dose 30 mg/kg
# Procedure, shortened: (§2)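 Adult male CF no. 1 albino mice (18-25 g). Test compound suspended in 0.5% methylcellulose and given intraperitoneally at 0.01 mL/g body weight. Maximal electroshock challenge at the stated time. Read-out is the number of animals protected over the number tested; neurotoxicity is scored in parallel.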
# Mus musculus [3] = assay: Anticonvulsant activity in CF1 albino mouse assessed as protection against maximal electroshock-induced seizures at 300 mg/kg, ip after 4 hrs; format: functional, organism-based; set-up: dose 300 mg/kg; procedure, shortened: as §2
# Mus musculus [4] = assay: Anticonvulsant activity in CF1 albino mouse assessed as protection against scMet-induced seizures at 300 mg/kg, ip after 0.5 hrs; format: functional, organism-based; set-up: dose 300 mg/kg
# Procedure, shortened: (§3)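 Adult male CF no. 1 albino mice (18-25 g) dosed intraperitoneally with compound suspended in 0.5% methylcellulose (0.01 mL/g). Convulsant challenge given subcutaneously as a 0.85% pentylenetetrazol solution in 0.9% saline. Read-out is animals protected over animals tested, with neurotoxicity scored in parallel.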
# Rattus norvegicus [5] = assay: Anticonvulsant activity in albino Sprague-Dawley rat assessed as protection against scMet-induced seizures at 75 mg/kg, po after 1 hr; format: functional, organism-based; set-up: dose 75 mg/kg
# Procedure, shortened: (§4)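 Male Sprague-Dawley albino rats (100-150 g) were given the compound orally as a suspension in 0.5% methylcellulose. Seizures were induced by subcutaneous pentylenetetrazol, dissolved in 0.9% saline as a 2.82% solution. The read-out was animals protected over animals tested.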
# Mus musculus [6] = assay: Anticonvulsant activity in CF1 albino mouse assessed as protection against scMet-induced seizures at 100 mg/kg, ip after 4 hrs; format: functional, organism-based; set-up: dose 100 mg/kg; procedure, shortened: as §3
# Mus musculus [7] = assay: Anticonvulsant activity in CF1 albino mouse assessed as protection against scMet-induced seizures at 30 mg/kg, ip after 4 hrs; format: functional, organism-based; set-up: dose 30 mg/kg; procedure, shortened: as §3
# Mus musculus [8] = assay: Anticonvulsant activity in CF1 albino mouse assessed as protection against scMet-induced seizures at 30 mg/kg, ip after 0.5 hrs; format: functional, organism-based; set-up: dose 30 mg/kg; procedure, shortened: as §3
# Rattus norvegicus [9] = assay: Anticonvulsant activity in albino Sprague-Dawley rat assessed as protection against maximal electroshock-induced seizures at 75 mg/kg, po after 1 hr; format: functional, organism-based; set-up: dose 75 mg/kg; procedure, shortened: as §1
# Mus musculus [10] = assay: Neurotoxicity in CF1 albino mouse at 300 mg/kg, ip after 4 hrs; format: toxicity, organism-based; set-up: dose 300 mg/kg, route intraperitoneal; conditions: in vivo
# Procedure, shortened: (§5)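 Male CF no. 1 albino mice (18-25 g) received a single ip dose as a suspension in 0.5% methylcellulose. The read-out was the number of animals showing neurotoxicity (minimal motor impairment) over the number tested.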
# Mus musculus [11] = assay: Anticonvulsant activity in CF1 albino mouse assessed as protection against scMet-induced seizures at 100 mg/kg, ip after 0.5 hrs; format: functional, organism-based; set-up: dose 100 mg/kg; procedure, shortened: as §3
# Mus musculus [12] = assay: Anticonvulsant activity in CF1 albino mouse assessed as protection against scMet-induced seizures at 300 mg/kg, ip after 4 hrs; format: functional, organism-based; set-up: dose 300 mg/kg; procedure, shortened: as §3
# Rattus norvegicus [13] = assay: Anticonvulsant activity in albino Sprague-Dawley rat assessed as protection against scMet-induced seizures at 75 mg/kg, po after 2 hrs; format: functional; procedure, shortened: as §4
# Rattus norvegicus [14] = assay: Anticonvulsant activity in albino Sprague-Dawley rat assessed as protection against scMet-induced seizures at 75 mg/kg, po after 4 hrs; format: functional, organism-based; set-up: dose 75 mg/kg; procedure, shortened: as §4
# Mus musculus [15] = assay: Anticonvulsant activity in CF1 albino mouse assessed as protection against maximal electroshock-induced seizures at 300 mg/kg, ip after 0.5 hrs; format: functional, organism-based; set-up: dose 300 mg/kg; procedure, shortened: as §2
# Rattus norvegicus [16] = assay: Anticonvulsant activity in albino Sprague-Dawley rat assessed as protection against scMet-induced seizures at 75 mg/kg, po after 15 mins; format: functional, organism-based; set-up: dose 75 mg/kg; procedure, shortened: as §4
# Rattus norvegicus [17] = assay: Anticonvulsant activity in albino Sprague-Dawley rat assessed as protection against scMet-induced seizures at 75 mg/kg, po after 30 mins; format: functional, organism-based; set-up: dose 75 mg/kg; procedure, shortened: as §4
# Mus musculus [18] = assay: Neurotoxicity in CF1 albino mouse at 30 mg/kg, ip after 4 hrs; format: toxicity, organism-based; set-up: dose 30 mg/kg, route intraperitoneal; conditions: in vivo; procedure, shortened: as §5
# Rattus norvegicus [19] = assay: Anticonvulsant activity in albino Sprague-Dawley rat assessed as protection against maximal electroshock-induced seizures at 75 mg/kg, po after 30 mins; format: functional; procedure, shortened: as §1
# Rattus norvegicus [20] = assay: Anticonvulsant activity in albino Sprague-Dawley rat assessed as protection against maximal electroshock-induced seizures at 75 mg/kg, po after 15 mins; format: functional; procedure, shortened: as §1
# Mus musculus [21] = assay: Anticonvulsant activity in CF1 albino mouse assessed as protection against maximal electroshock-induced seizures at 30 mg/kg, ip after 0.5 hrs; format: functional, organism-based; set-up: dose 30 mg/kg; procedure, shortened: as §2
# Mus musculus [22] = assay: Anticonvulsant activity in CF1 albino mouse assessed as protection against maximal electroshock-induced seizures at 100 mg/kg, ip after 0.5 hrs; format: functional, organism-based; set-up: dose 100 mg/kg; procedure, shortened: as §2
# Mus musculus [23] = assay: Anticonvulsant activity in CF1 albino mouse assessed as protection against maximal electroshock-induced seizures at 100 mg/kg, ip after 4 hrs; format: functional, organism-based; set-up: dose 100 mg/kg; procedure, shortened: as §2
# Rattus norvegicus [24] = assay: Neurotoxicity in albino Sprague-Dawley rat assessed as animal exhibiting toxicity at 75 mg/kg, po; format: organism-based; set-up: dose 75 mg/kg, route oral; conditions: in vivo
# Procedure, shortened: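 Neurotoxicity was scored in male Sprague-Dawley albino rats (100-150 g) dosed orally with a suspension in 0.5% methylcellulose. The read-out was the fraction of animals showing neurotoxicity (minimal motor impairment).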
# Mus musculus [25] = assay: Neurotoxicity in CF1 albino mouse at 30 mg/kg, ip after 0.5 hrs; format: toxicity, organism-based; set-up: dose 30 mg/kg, route intraperitoneal; conditions: in vivo; procedure, shortened: as §5
# Rattus norvegicus [26] = assay: Anticonvulsant activity in albino Sprague-Dawley rat assessed as protection against maximal electroshock-induced seizures at 75 mg/kg, po after 2 hrs; format: functional, organism-based; set-up: dose 75 mg/kg; procedure, shortened: as §1
# Rattus norvegicus [27] = assay: Anticonvulsant activity in albino Sprague-Dawley rat assessed as protection against maximal electroshock-induced seizures at 30 mg/kg, po after 30 mins; format: functional, organism-based; set-up: dose 30 mg/kg; procedure, shortened: as §1
# Mus musculus [28] = assay: Neurotoxicity in CF1 albino mouse at 300 mg/kg, ip after 0.5 hrs; format: toxicity, organism-based; set-up: dose 300 mg/kg, route intraperitoneal; conditions: in vivo; procedure, shortened: as §5
# Rattus norvegicus [29] = assay: Anticonvulsant activity in albino Sprague-Dawley rat assessed as protection against scMet-induced seizures at 30 mg/kg, po after 1 hr; format: functional
# Procedure, shortened: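 Oral dosing of male Sprague-Dawley rats (100-150 g) with compound in 0.5% methylcellulose. Convulsant challenge given subcutaneously as a 2.82% pentylenetetrazol solution in 0.9% saline. Groups of about 8 rats per dose. For quantitation, doses spanning 0% to 100% protection were fitted by probit analysis to give ED50 with 95% confidence interval.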
# Mus musculus [30] = assay: Neurotoxicity in CF1 albino mouse at 100 mg/kg, ip after 0.5 hrs; format: toxicity, organism-based; set-up: dose 100 mg/kg, route intraperitoneal; conditions: in vivo; procedure, shortened: as §5
# Rattus norvegicus [31] = assay: Anticonvulsant activity in albino Sprague-Dawley rat assessed as protection against scMet-induced seizures at 30 mg/kg, po after 30 mins; format: functional; procedure, shortened: as §4
# Rattus norvegicus [32] = assay: Anticonvulsant activity in albino Sprague-Dawley rat assessed as protection against maximal electroshock-induced seizures at 30 mg/kg, po after 2 hrs; format: functional, organism-based; set-up: dose 30 mg/kg; procedure, shortened: as §1
# Rattus norvegicus [33] = assay: Anticonvulsant activity in albino Sprague-Dawley rat assessed as protection against maximal electroshock-induced seizures at 30 mg/kg, po after 15 mins; format: functional, organism-based; set-up: dose 30 mg/kg; procedure, shortened: as §1
# Rattus norvegicus [34] = assay: Anticonvulsant activity in albino Sprague-Dawley rat assessed as protection against scMet-induced seizures at 30 mg/kg, po after 2 hrs; format: functional; procedure, shortened: as §4
# Rattus norvegicus [35] = assay: Anticonvulsant activity in albino Sprague-Dawley rat assessed as protection against scMet-induced seizures at 30 mg/kg, po after 4 hrs; format: functional, organism-based; set-up: dose 30 mg/kg; procedure, shortened: as §4
# Rattus norvegicus [36] = assay: Anticonvulsant activity in albino Sprague-Dawley rat assessed as protection against scMet-induced seizures at 30 mg/kg, po after 15 mins; format: functional; procedure, shortened: as §4
# Rattus norvegicus [37] = assay: Anticonvulsant activity in albino Sprague-Dawley rat assessed as protection against maximal electroshock-induced seizures at 30 mg/kg, po after 1 hr; format: functional, organism-based; set-up: dose 30 mg/kg; procedure, shortened: as §1
# Rattus norvegicus [38] = assay: Anticonvulsant activity in albino Sprague-Dawley rat assessed as protection against maximal electroshock-induced seizures at 30 mg/kg, po after 4 hrs; format: functional, organism-based; set-up: dose 30 mg/kg; procedure, shortened: as §1
# Mus musculus [39] = assay: Neurotoxicity in CF1 albino mouse at 100 mg/kg, ip after 4 hrs; format: toxicity, organism-based; set-up: dose 100 mg/kg, route intraperitoneal; conditions: in vivo; procedure, shortened: as §5
Compound,Activity (Mus musculus [2]),Activity (Mus musculus [3]),Activity (Mus musculus [4]),Activity (Mus musculus [7]),Activity (Mus musculus [8]),Activity (Mus musculus [10]),Activity (Mus musculus [11]),Activity (Mus musculus [12]),Activity (Mus musculus [15]),Activity (Mus musculus [18]),Activity (Mus musculus [21]),Activity (Mus musculus [22]),Activity (Mus musculus [23]),Activity (Mus musculus [25]),further results
CC1(C)C(C)(C)C1(Cl)C(=O)O,Non-toxic,Non-toxic,Non-toxic,Non-toxic,Non-toxic,Non-toxic,Non-toxic,Non-toxic,Non-toxic,Non-toxic,Non-toxic,Non-toxic,Non-toxic,Non-toxic,Activity (Rattus norvegicus [1]): 25%; Activity (Rattus norvegicus [5]): inactive; Activity (Mus musculus [6]): Non-toxic; Activity (Rattus norvegicus [9]): inactive; Activity (Rattus norvegicus [13]): 25%; Activity (Rattus norvegicus [14]): inactive; Activity (Rattus norvegicus [16]): inactive; Activity (Rattus norvegicus [17]): inactive; Activity (Rattus norvegicus [19]): 25%; Activity (Rattus norvegicus [20]): 25%; Activity (Rattus norvegicus [24]): Not Active; Activity (Rattus norvegicus [26]): inactive
CC1(C)C(C)(C)C1(F)C(=O)NC(N)=O,Non-toxic,Non-toxic,Non-toxic,Non-toxic,Non-toxic,Non-toxic,Non-toxic,Non-toxic,Non-toxic,Non-toxic,Non-toxic,Non-toxic,Non-toxic,Non-toxic,Activity (Rattus norvegicus [27]): inactive; Activity (Mus musculus [28]): Non-toxic; Activity (Rattus norvegicus [29]): 25%; Activity (Mus musculus [30]): Non-toxic; Activity (Rattus norvegicus [31]): 25%; Activity (Rattus norvegicus [32]): inactive; Activity (Rattus norvegicus [33]): inactive; Activity (Rattus norvegicus [34]): 50%; Activity (Rattus norvegicus [35]): inactive; Activity (Rattus norvegicus [36]): 25%; Activity (Rattus norvegicus [37]): inactive; Activity (Rattus norvegicus [38]): inactive; Activity (Mus musculus [39]): Non-toxic
